Shown are actives, neighbours in structure and some others; about 1.6% of the full set was active somewhere.
SR-BI uptake up – activators of SR-BI mediated DiI-HDL uptake, primary screen, ldlA[mSR-BI] CHO cells, DiI fluorescence; 3 h; 100 = double the neutral-control signal; AID 504775, 2011; hit rate 0.096% among 320,000; activation, % at 12.5 µM;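 active = mean replicate activation of at least 60% and every replicate at or above 60%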
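Test system: SR-BI-overexpressing, LDLR-lacking CHO cells. Measured by: DiI fluorescence, bottom read. Medium: Ham's F12 with 0.5% BSA, HEPES 25 mM, pH 7.4. Timing: 3 h uptake period with compound, 37 °C.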
Vif inh – HIV Vif self-association inhibitors, primary screen, imaging, HEK293T, single point; inhibition, % at 7.49 µM; HEK293T cells, Vif self-association by quenched fluorescence, 24 h; hit rate 0.35% among 340,000; in the data active = inhibition above about 50%, passing the limit was not always enough
A1 inh – caspase 3/7 activation in MEF A1-2A-BIM cells, primary screen, A1 inhibitor project, cell-based, luminescence, HTS; Caspase-Glo 3/7 luminescence, 3 h; percent of clofoctol response, vehicle zero; caspase activation, % (concentration not given with the values); hit rate 0.066% among 330,000; AID 2462, 2010;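 active = over half of replicate activation scores above 10%, or exactly half above 10 with the replicate mean above 10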
H9c2 TAG inh – inhibitors of triacylglycerol accumulation, primary screen, cell-based, uHTS, fluorescence, H9c2; H9c2 cells, Nile Red lipid (TAG) fluorescence; cells loaded with 200 µM oleic acid; hit rate 0.66% among 230,000; inhibition, % at 12.5 µM;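 active = pattern-corrected inhibition of lipid staining of at least 50% with the nuclear-stain viability signal not falling by more than 50%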
SR-BI DiI inh – inhibitors of SR-BI mediated HDL lipid uptake, primary screen, ldlA[mSR-BI] cells, fluorescence, single point; ldlA[mSR-BI] CHO cells, DiI-HDL uptake fluorescence, 3 h; inhibition, % at 12.5 µM; hit rate 0.96% among 320,000; AID 488896, 2010;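 active = mean replicate inhibition of at least 70% and a set share of replicates each scoring 70 or more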
Target sequence (Q61009 whole entry, looked up): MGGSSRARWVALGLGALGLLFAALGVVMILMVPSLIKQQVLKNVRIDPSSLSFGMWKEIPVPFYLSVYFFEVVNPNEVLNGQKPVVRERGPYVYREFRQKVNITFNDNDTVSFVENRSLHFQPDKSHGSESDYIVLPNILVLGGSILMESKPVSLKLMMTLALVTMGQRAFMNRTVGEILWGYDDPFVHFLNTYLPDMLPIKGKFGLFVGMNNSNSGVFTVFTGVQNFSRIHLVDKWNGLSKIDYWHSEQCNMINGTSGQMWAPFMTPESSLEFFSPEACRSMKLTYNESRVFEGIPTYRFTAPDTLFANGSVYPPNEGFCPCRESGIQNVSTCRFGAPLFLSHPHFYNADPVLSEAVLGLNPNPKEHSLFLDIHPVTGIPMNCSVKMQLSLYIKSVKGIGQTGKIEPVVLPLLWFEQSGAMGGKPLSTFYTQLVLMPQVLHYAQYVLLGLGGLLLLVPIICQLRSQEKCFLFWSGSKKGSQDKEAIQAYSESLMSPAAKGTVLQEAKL
Large screens that a line does not name were inactive.

Cc1ccc(Nc2nnc(SCn3nnc4ccccc4c3=O)s2)cc1	none
CCOC(=O)Cc1csc(NC(=O)c2csc(C)c2)n1	none (no result: H9c2 TAG inh)
O=C(Cc1ccc(NC(=O)C2CCCN(C(=O)CCc3ccccc3)C2)cc1)Nc1cccc(C(=O)N2CCCC2)c1 (configuration not stated)	none (no result: A1 inh)
COc1ccc(NC(=O)/C(C#N)=C/c2c(C)nn(-c3ccc(F)cc3)c2Cl)cc1OC	SR-BI DiI inh 76 (no result: H9c2 TAG inh)
CN1CCc2c(sc(NC(=O)c3cc(Cl)sc3Cl)c2C(N)=O)C1	Vif inh 161 (no result: SR-BI uptake up, SR-BI DiI inh)
NC(=S)NN=C(c1ccccc1)c1ccccc1	none (no result: H9c2 TAG inh)
Cc1nn(CC(=O)NC(=O)c2ccccc2)c(C)c1[N+](=O)[O-]	Vif inh 54.3
CC(C)CCNC(=O)CCc1nnc(COc2ccccc2)o1	Vif inh 86 (no result: A1 inh, H9c2 TAG inh)
O=C(c1ccc(=O)[nH]n1)N1CCN(S(=O)(=O)c2ccc(C(F)(F)F)cc2)CC1	none
Cc1ccc2nc(NC(=O)C3CCN(S(=O)(=O)c4cc([N+](=O)[O-])ccc4Cl)CC3)sc2c1	none (no result: H9c2 TAG inh)
CC1(c2ccc(C#N)cc2)NC(=O)N(CC(=O)Nc2cc(S(=O)(=O)N3CCOCC3)ccc2Cl)C1=O (configuration not stated)	none
CCc1ccc(NC(=O)c2cccc(C(=O)Nc3ccc(CC)cc3)n2)cc1	none
CCCNc1nc(N)nc(-c2cc(Cl)ccc2OC)n1	none
CCOC(=O)c1ccc(NC(=O)Cn2ncc(Cl)c(Cl)c2=O)cc1	H9c2 TAG inh 55
Cc1c(C)c2ccc(OCC(=O)N3CCN(C(=O)C4COc5ccccc5O4)CC3)cc2oc1=O (configuration not stated)	SR-BI DiI inh 88.0 (no result: H9c2 TAG inh)
NS(=O)(=O)c1cccc(C(=O)OCC(=O)NC2CCCc3ccccc32)c1 (configuration not stated)	none
CC(=O)Nc1ccc2c(c1)Cc1ccc(Cl)cc1-2	SR-BI DiI inh 74 (no result: A1 inh)
C=COCCNC(=O)Nc1ccc(Cl)cc1Cl	SR-BI DiI inh 72 (no result: H9c2 TAG inh)
O=C(Nc1ccc(N2CCOCC2)cc1)c1cccc(S(=O)(=O)N2CCCCC2)c1	SR-BI DiI inh 80 (no result: Vif inh, A1 inh)
CCN(CC)CCCN(C(=O)c1ccc(Br)cc1)c1nc(-c2ccc(OC)cc2)cs1	none
O=C(CSC1=NNC(c2ccccn2)S1)Nc1cccc(Cl)c1 (configuration not stated)	SR-BI DiI inh 78 (no result: Vif inh)
CCC(C)Sc1cc(-c2nc3ccccn3c2NC2CCCCC2)ccc1OC (configuration not stated)	SR-BI uptake up 66
CCOC(=O)C1(Cc2cccc(Cl)c2)CCCN(C(=O)CN2C(=O)CSC2=O)C1 (configuration not stated)	none
COc1ccc(C(=O)N=c2sc3c(C)ccc(OC)c3n2C)cc1	SR-BI DiI inh 77 (no result: A1 inh)
Cc1cc(/C=C2\C(=N)N3N=C(C(C)C)SC3=NC2=O)c(C)n1Cc1ccccc1	none
CCCN(CCC)CCCNC(=O)CC(C(=O)N1CCc2ccccc21)n1ccnc1 (configuration not stated)	none (no result: Vif inh, H9c2 TAG inh)
CCCc1cc(=O)oc2cc(OCC(=O)N3CCN(C(=O)C4COc5ccccc5O4)CC3)ccc12 (configuration not stated)	SR-BI DiI inh 86.8 (no result: H9c2 TAG inh)
O=C(Cn1c(C(F)(F)F)nc2ccccc21)N/N=C/c1ccco1	none
O=C(Nc1ccc(Cl)cc1)Nc1nc(-c2ccccc2)cs1	none
O=C(NNC(=O)c1ccccc1OCc1ccc(F)cc1)c1ccccc1O	SR-BI DiI inh 125
COc1ccc(C=C(c2ccc(OC)cc2)c2ccc(OC)cc2)cc1	SR-BI DiI inh 71.8 (no result: H9c2 TAG inh)
O=C(Nc1ccc([N+](=O)[O-])cc1)C(Cc1ccccc1)N1C(=O)c2cccc3cccc(c23)C1=O (configuration not stated)	A1 inh 5.5
CC(=O)N/N=C(\C)c1ccc2c(c1)OCCO2	none
Cc1nnc(NC(=O)CSc2cn(Cc3ccccc3)c3ccccc23)s1	none
CCc1ccc(NC(=O)CCc2c(C)nn(-c3ccc(N4CCCCC4)nn3)c2C)cc1	SR-BI DiI inh 80.9 (no result: H9c2 TAG inh)
CCOc1cc(CNC(C)C)c(Cl)cc1OCC(=O)NCCc1ccccc1	SR-BI DiI inh 77.5
CCn1c(Cn2nnc(-c3ccccc3)n2)nnc1SCC(=O)Nc1cccc(C)c1C	SR-BI DiI inh 76 (no result: H9c2 TAG inh)
CC(=O)Nc1nc2c(s1)C(=O)NCCC2	none
CCc1ccc(CCC(=O)Nc2nnc(C)s2)o1	Vif inh 55 (no result: H9c2 TAG inh)
CN1/C(=C\C=Nc2ccc3ccccc3c2)C(C)(C)c2ccccc21	Vif inh 78 (no result: SR-BI uptake up)
CCN(CC)c1ccc2cc(-c3nnc(-c4ccccc4)o3)c(=O)oc2c1	Vif inh 178.7
COc1ccc(N2CCN(C(=O)CNC(=O)c3cn(-c4ccccc4OC)c(=O)c4ccccc34)CC2)cc1	SR-BI DiI inh 74
CC(C)(C)N(Cc1ccc2c(c1)OCO2)C(=O)/C=C\S(=O)c1ccccc1 (configuration not stated)	H9c2 TAG inh 82.7 (no result: A1 inh)
CCOC(=O)c1csc(N)c1-c1ccc([N+](=O)[O-])cc1	SR-BI uptake up 69, Vif inh inconclusive
CCN1C(=S)SC(=O)C1=C1C=C(C)N(CCO)C(C)=C1	Vif inh active (no result: H9c2 TAG inh)
COC(=O)C(C(=O)OC)C(c1ccccc1)C(C(=O)c1ccccc1)[N+](=O)[O-] (configuration not stated)	Vif inh 53
O=C1/C(=C\c2cccc(O)c2O)SC(=S)N1Cc1ccccc1	SR-BI DiI inh 133 (no result: H9c2 TAG inh)
Cc1cccc(Nc2nc3c(S(=O)(=O)c4ccccc4)nnn3c3ccccc23)c1	A1 inh 7.4 (no result: H9c2 TAG inh)
O=C(N/N=C/c1ccc([N+](=O)[O-])o1)c1cn(-c2ccccc2)nc1-c1ccc(Cl)cc1	SR-BI DiI inh 112 (no result: H9c2 TAG inh)
CCN1C(=O)[C@H]2[C@@H](c3ccc(C(F)(F)F)cc3)N[C@]3(CCCN(Cc4cccn4C)C3=O)[C@H]2C1=O	none (no result: SR-BI uptake up, A1 inh, SR-BI DiI inh)
CCN(CC)c1ccc(S(=O)(=O)N2CCOCC2)cc1NC(=O)CSc1n[nH]c(N)n1	none
CC(C)c1cc(-c2cc(-c3ccccc3)on2)nc(NC2CCCC2)n1	SR-BI DiI inh 75.3
CCCCN(C=O)c1c(CC)nc2c(OCCOc3ccccc3)cccn12	Vif inh 58 (no result: SR-BI uptake up, A1 inh, SR-BI DiI inh)
CN1C(=O)[C@H]2[C@@H](c3ccccc3)N[C@]3(CCCN(Cc4ccc(F)cc4)C3=O)[C@H]2C1=O	none (no result: SR-BI uptake up, A1 inh, SR-BI DiI inh)
COc1ccc(N2CCC(CNC(=O)Nc3ccc(C)c(C)c3)C2)cc1 (configuration not stated)	none
NCC1C2CCC(O2)C1CO (configuration not stated)	none (no result: SR-BI uptake up, A1 inh, SR-BI DiI inh)
COc1cc(NS(=O)(=O)c2c(C(=O)N3CCOCC3)c(C)n(C)c2C)cc(OC)c1OC	none (no result: H9c2 TAG inh)
O=C(NC1CC(=O)N(c2ccc3c(c2)OCCO3)C1)N1CCC(O)CC1 (configuration not stated)	none
CCOC(=O)C1=C(COC(=O)/C=C/c2ccc(OC)c(OC)c2)NC(=O)NC1C (configuration not stated)	none (no result: Vif inh)
c1cc2c(cc1C1CCCCC1)c1c3n2CCCNC3CCC1 (configuration not stated)	H9c2 TAG inh 77
Cc1ccc(NC(=O)C(c2ccccc2)N2CCN(C(=O)c3ccco3)CC2)cc1Cl (configuration not stated)	none
CCCc1nnc2n1N=C(c1ccc(OC)c(OC)c1)CS2	Vif inh 57 (no result: H9c2 TAG inh)

Bioassay records deposited in PubChem BioAssay by several laboratories.
